Assay results from different studies.
Compare with care: the assays were run in different laboratories.
Target: Serine/threonine-protein kinase 3 (STK3, Homo sapiens, UniProt Q13188)
Residues used in one study (Q13188 1-491): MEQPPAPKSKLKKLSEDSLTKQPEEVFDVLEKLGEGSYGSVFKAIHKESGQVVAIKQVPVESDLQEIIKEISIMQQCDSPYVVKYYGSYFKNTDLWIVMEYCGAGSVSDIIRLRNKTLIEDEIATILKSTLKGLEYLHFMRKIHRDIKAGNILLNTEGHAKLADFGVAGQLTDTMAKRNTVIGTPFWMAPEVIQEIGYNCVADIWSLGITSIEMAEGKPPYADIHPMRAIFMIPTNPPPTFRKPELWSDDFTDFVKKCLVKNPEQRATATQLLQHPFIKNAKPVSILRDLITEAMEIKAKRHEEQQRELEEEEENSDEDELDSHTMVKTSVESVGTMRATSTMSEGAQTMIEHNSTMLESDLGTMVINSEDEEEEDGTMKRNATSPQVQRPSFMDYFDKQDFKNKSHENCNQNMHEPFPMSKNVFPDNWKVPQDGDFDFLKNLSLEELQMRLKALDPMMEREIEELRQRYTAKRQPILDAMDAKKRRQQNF

Compound | observed | technique | concentration | remaining binding [%]
COc1ncc2cc3ccccc3nc2c1C#N | cell-free assay | competition with immobilised ligand | 5 µM | 99
c1cncc(-c2cccc(Nc3nccc(NC4CCCCC4)n3)c2)c1 | binding | competition with immobilised ligand | 10 µM | 12
COc1ccc2c(c1)O[C@@H](c1ccc(OC)c(OC)c1)C[C@H]2NC(=O)C1(c2ccc3c(c2)OC(F)(F)O3)CC1 | cell-free assay | competition with immobilised ligand | 1 µM | 96
O=C(NCCCN1CCOCC1)c1ccc(Nc2nccc(-c3cc4ccccc4s3)n2)cc1 | binding | competition with immobilised ligand | 1 µM | 88
CCN1CCN(Cc2ccc(C(=O)Nc3ccc(C)c(Oc4ccc5c(c4)CC(=O)N5)c3)cc2C(F)(F)F)CC1 | binding | competition with immobilised ligand | 1 µM | 14
N[C@H]1CCN(c2nccc(-c3cnn4ncccc34)n2)C1 | binding |  | 1 µM | 100
O=C(O)c1cc(-c2ccc(C3CCNCC3)cc2)c2ccc(-c3ccc(C(F)(F)F)cc3)cc2c1 | cell-free assay | competition with immobilised ligand | 1 µM | 100
Cc1cnc(Nc2ccc(C(=O)N3CCC(N4CCCC4)CC3)cc2)nc1-c1cc2ccccc2s1 | binding | competition with immobilised ligand | 1 µM | 75
Cc1c(NC(=O)c2cc(C(N)=O)nc3cc(F)ccc23)c(C(F)(F)F)nn1Cc1ccc(C#N)cc1 | cell-free assay | competition with immobilised ligand | 1 µM | 96
COc1cnc(Nc2cccc(S(N)(=O)=O)c2)nc1N1CCN(c2ccccc2)C(=O)C1 | binding | competition with immobilised ligand | 1 µM | 98
CN([C@@H]1CCc2c(CC(=O)O)c3cc(S(C)(=O)=O)ccc3n2C1)S(=O)(=O)c1ccc(F)cc1 | cell-free assay | competition with immobilised ligand | 1 µM | 98
CN(CCCC(F)(F)F)c1nccc(-c2cnn3ncccc23)n1 | binding |  | 1 µM | 100
O=C(NCC1CCOCC1)c1n[nH]cc1NC(=O)c1c(F)cccc1F | binding | competition with immobilised ligand | 1 µM | 89
CN(c1nccc(-c2cnn3ncccc23)n1)C1CC1 | binding |  | 1 µM | 98
Cc1cc(NC(=O)c2cccc(S(F)(F)(F)(F)F)c2)cc(-n2ccn3nc(-c4cccnc4)cc23)c1 | cell-free assay | competition with immobilised ligand | 1 µM | 100
COc1ccnn2ncc(-c3ccnc(N(C)C)n3)c12 | binding |  | 1 µM | 100
C[C@H](c1ccnc(Nc2nc3ccc(-c4cc(N(C)C)ncn4)cc3[nH]2)c1)N1CCN(C(=O)CC(F)(F)F)CC1 | cell-free assay | competition with immobilised ligand | 0.1 µM | 93
O=C(c1ccc(Nc2nccc(-c3cc4ccccc4s3)n2)cc1)N1CCC(N2CCCC2)CC1 | binding | competition with immobilised ligand | 1 µM | 100
C[C@H]1CCN(c2nccc(-c3cnn4ncccc34)n2)C1 | binding |  | 1 µM | 92
C[C@H](c1ccc(F)cc1)N(Cc1cccc(C(=O)O)c1)C(=O)c1cnc2ccccc2c1 | cell-free assay | competition with immobilised ligand | 1 µM | 100
CN(C)c1nccc(-c2cnc3ncccn23)n1 | binding |  | 1 µM | 62
C[C@@H](c1ccc(-n2cnc3c(N)ncnc32)cc1)N1CCc2nn(C)c(Cc3ccccc3)c2C1=O | binding | competition with immobilised ligand | 0.1 µM | 74
